Assay results as given in ChEMBL document CHEMBL1137731, “Cytotoxicity and TOP1-targeting activity of 8- and 9-amino derivatives of 5-butyl- and 5-(2-N,N-dimethylamino)ethyl-5H-dibenzo[c,h][1,6]naphthyridin-6-ones” (Eur J Med Chem, 2009).

Legend:
RPMI8402 (human) = test: Cytotoxicity against human RPMI8402 cells by MTT method; conditions: RPMI-8402
P388 = test: Cytotoxicity against mouse P388 cells by MTT method; format: functional, cell-based
Outline: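 MTT assay with P388 mouse leukaemia cells grown in suspension at 37 °C, 5% CO2, in RPMI with 10% heat-inactivated FBS, 2 mM L-glutamine and penicillin/streptomycin. Cells were exposed continuously to varying drug concentrations for 4 days, with a drug-free control, and MTT was read at day 4. The IC50 came from at least two assays, each in six replicate wells.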

Homo sapiens = organism: Homo sapiens; test: Inhibition of human recombinant topoisomerase 1 expressed in Escherichia coli assessed as drug level causing 10% mediated DNA cleavage relative to topotecan
Outline: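 Recombinant human TOP1, expressed in E. coli as a T7-system fusion protein, was incubated with drug and 3′-end-labelled plasmid YepG for 30 min at room temperature. Reactions were stopped with SDS and proteinase K (1 h, 37 °C), alkali-denatured, and run on a neutral agarose gel. The read-out was the concentration giving 10% cleavage, expressed relative to topotecan set at 1.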

[1] = Cytotoxicity against multidrug resistant human KBH5.0 cells overexpressing BCRP by MTT method; format: functional, cell-based; conditions: KBH5.0 cell
[2] = Cytotoxicity against human KB3-1 cells by MTT method; format: functional, cell-based; conditions: KB 3-1
[3] = Cytotoxicity against multidrug resistant human KBV1 cells overexpressing MDR1 by MTT method; format: functional, cell-based; conditions: KB-V1

SMILES | IC50 (RPMI8402 (human)) [nM] | IC50 (P388) [nM] | Activity (Homo sapiens) | IC50 [1] [nM] | IC50 [2] [nM] | IC50 [3] [nM]
CC[C@@]1(O)C(=O)OCc2c1cc1n(c2=O)Cc2cc3ccccc3nc2-1 [CAMPTOTHECIN] | 6 | 14 | 0.2 | – | – | –
CN(C)CCn1c(=O)c2ccc(NC(=O)CN(C)C)cc2c2cnc3cc4c(cc3c21)OCO4 | 35 | 35 | > 20 | 120 | 36 | 190
CN(C)CCn1c(=O)c2ccc(N)cc2c2cnc3cc4c(cc3c21)OCO4 | 33 | 28 | 0.5 | 150 | 130 | 130
CCCCn1c(=O)c2cc(NCCN(C)C)ccc2c2cnc3cc4c(cc3c21)OCO4 | 1570 | 780 | > 20 | 1700 | 1700 | 3200
CCCCn1c(=O)c2ccc(N)cc2c2cnc3cc4c(cc3c21)OCO4 | 3500 | 6000 | > 20 | 3500 | 5800 | 2500
CN(C)CCn1c(=O)c2cc(N)ccc2c2cnc3cc4c(cc3c21)OCO4 | 90 | 40 | 8 | 330 | 230 | 280
CN(C)CCn1c(=O)c2cc([N+](=O)[O-])ccc2c2cnc3cc4c(cc3c21)OCO4 | 5 | 9 | 0.2 | 25 | 26 | 25
CCCCn1c(=O)c2ccc(NCCN(C)C)cc2c2cnc3cc4c(cc3c21)OCO4 | 1800 | 1800 | > 20 | 3500 | 3000 | 4500
CN(C)CCNc1ccc2c(=O)n(CCN(C)C)c3c4cc5c(cc4ncc3c2c1)OCO5 | 850 | 60 | > 20 | 320 | 120 | 550
CN(C)CCn1c(=O)c2ccc([N+](=O)[O-])cc2c2cnc3cc4c(cc3c21)OCO4 | 2 | 5 | 0.1 | 5 | 5 | 4
CCCCn1c(=O)c2cc(NC(=O)CN(C)C)ccc2c2cnc3cc4c(cc3c21)OCO4 | 330 | 250 | > 20 | 1600 | 1500 | 2600
CCCCn1c(=O)c2cc(N)ccc2c2cnc3cc4c(cc3c21)OCO4 | 1250 | 280 | > 20 | 3500 | 3200 | 2500
CN(C)CCn1c(=O)c2cc(NC(=O)CN(C)C)ccc2c2cnc3cc4c(cc3c21)OCO4 | 120 | 100 | > 20 | 240 | 180 | 600
CCCCn1c(=O)c2cc([N+](=O)[O-])ccc2c2cnc3cc4c(cc3c21)OCO4 | 2400 | 150 | > 10 | 500 | 400 | 300
CCCCn1c(=O)c2ccc(NC(=O)CN(C)C)cc2c2cnc3cc4c(cc3c21)OCO4 | 300 | 600 | > 20 | 1900 | 900 | 2000
CC[C@@]1(O)C(=O)OCc2c1cc1n(c2=O)Cc2cc3c(CN(C)C)c(O)ccc3nc2-1 [TOPOTECAN] | 21 | 45 | – | 440 | 40 | 440
CN(C)CCNc1ccc2c(c1)c(=O)n(CCN(C)C)c1c3cc4c(cc3ncc21)OCO4 | 120 | 40 | > 20 | 300 | 50 | 410
CCCCn1c(=O)c2ccc([N+](=O)[O-])cc2c2cnc3cc4c(cc3c21)OCO4 | 480 | 700 | > 10 | 360 | 310 | 850
